Results from the RNAGym collection of RNA variant scans (doi:10.1126/science.aae0568).
Fewer inactive variants are shown than the library holds.

B1: tRNA (parent)
chain: GUUCCGUUGGCGUAAUGGUAACGCGUCUCCCUCCUAAGGAGAAGACUGCGGGUUCGAGUCCCGUACGGAACG

Variants of: B1
Test: yeast fitness relative to wild type (ratio to wild type); higher = fitter; tRNA-Arg(CCU), competitive growth, 37 C, YPD
How it was run: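 Start and end populations of a pooled competition were compared by 100-nucleotide paired-end sequencing of gene amplicons. The Saccharomyces cerevisiae strains carried tRNA-Arg(CCU) gene variants at the native genomic locus, synthesised with a 3% per-site mutation rate at 69 sites, and competed in YPD at 37°C for 24 hours in six parallel replicates. Darwinian fitness relative to wild type was based on the change in genotype frequencies. Genotypes required ≥ 100 starting reads, and estimates < 0.5 were set to 0.5.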

Variant	yeast fitness
G18A C62U	0.712
G44A G52C	0.504
G6C G17A C24A U32C A45C	≤ 0.5
C11A C34A G58C	≤ 0.5
U19C G23A C24G A40U A65U	≤ 0.5
U3A A21U C49A	≤ 0.5
C4A C11A U13C U28G A43G	≤ 0.5
G6A C31A U59C A70U	≤ 0.5
U2C G17A U19C G50C G56C	≤ 0.5
A15G G50A A57G	0.584
C27U C49A U64C	0.756
C5A C27U G39C C49U C55U	≤ 0.5
U8C A45U	0.923
G12A A15G C49U A65C A70G	≤ 0.5
C4U C30A U54C	0.739
C5G C24U A36C C49A	0.577
U3A C4U U7A C24U C46G A65G	≤ 0.5
C5G U16A C31G A65U C66A	≤ 0.5
C31U G58A	0.965
U3A C30U C31U G52A	≤ 0.5
C30G C46G U53C A57G A69U	≤ 0.5
C24A A57G	0.601
C22U A37U G50C C66U	0.697
A45U G50A G68C A69U	≤ 0.5

Variant	yeast fitness
C24G C31G C33A G50C C55G A57U C62U	≤ 0.5
A20C G48C	0.889
U13G U35G A40G C66U	0.526
C22U C30U A37U C46G U64A G67A	≤ 0.5
C27U C29A	0.737
A43C G58C	1.03
A45G C46U G50C	≤ 0.5
C5G A20U A70C	0.68
G23A U47A G58C	0.596
G18C G23A G25C A37G A43C C55G C62A G68A	≤ 0.5
A37U G44A A70C	0.614
A14G A40G A42U G67C	0.665
G6A C31U C46A A57U C60U	≤ 0.5
C29A U35C A70G	≤ 0.5
U2A C31G G39C C49U C60G	≤ 0.5
C55U C61A G68C	≤ 0.5
U13A C30U U47A U59A C60U C62G	≤ 0.5
U2G G6C C11U C27U G63C	≤ 0.5
U8C C24A C46G G52C U59A	≤ 0.5
C11G A14G G17A G48C C62U C66G A70G	≤ 0.5
A36G A69C	1.05
G6A G12C U16A A21C G56A	0.536
U8G G18C C49U G58A G67A	≤ 0.5
U16A C61U	1.02

Variant	yeast fitness
G9A C11G C33U A36G C55G	≤ 0.5
C4U A69U	1.02
C11G G67U A69C	0.528
U13C A20C A43G	0.684
C31G A57U	0.726
C30U C46U	0.966
C31G C33A C49U U54G A65U	0.597
G25C A40C	0.848
C4U C24U C66U A70C	0.51
G23A U32C A42G U54G C62U	≤ 0.5
C29A A42G	0.672
A14G C22A A57U	≤ 0.5
A45C C55A	0.562
C66A G67A	0.557
A20G U64A	0.902
C5G U8A A14G	≤ 0.5
U8G G25C A36G G48A	≤ 0.5
U8A A40G C62A	≤ 0.5
G58C U59C	0.948
U3A C49A A69U	0.558
C4A U64C	0.923
G56C C61A	≤ 0.5
C4G A40U A45U G67A	≤ 0.5
G25A A42U A43C G44A	0.764

Variant	yeast fitness
A20C U32A U64A A65U	0.558
C4U C5G C29U A65G	≤ 0.5
C5U G9A G67A	1.05
C4A C33A A40U A70G	≤ 0.5
U13A C46G U53C C62U A69C	≤ 0.5
C5G G39A U47G C49G A69C	0.764
U19A A70G	0.913
C27U G39A G41A A69U	0.674
A37G U53A	≤ 0.5
A14G C46U G50C C55U A57U C62G	0.571
A21U C24U C66U	≤ 0.5
C24G G44C G58C	0.547
U16A U35C A45G G56C G63C	≤ 0.5
U26A C49G C61A	≤ 0.5
G17A A21G C22A A40U C61U	≤ 0.5
A21U C29U A69G	≤ 0.5
G48A C55U A69U	0.522
A14C G63A	0.803
G6A U32C A37G C55A A65U G68C	≤ 0.5
G6A A14G A36G A45U	0.574
G6A U8C C34G	≤ 0.5
U7C G41A A42C G50C A69C	0.527
C5A G25A U28C C31U A40C A42G A69C	≤ 0.5
U28C U32C C60A	≤ 0.5

Variant	yeast fitness
A45G C66U	0.952
C30U A42G	0.8
G9C C29U C30A G56A	≤ 0.5
G9A G12C U13A G25A C30G C66U	≤ 0.5
C4U G9C C61G	≤ 0.5
G10A A14U C66U	≤ 0.5
A36G A42C G68C	0.608
U3A U13C C29A U32A A43G G67C	≤ 0.5
G6A C31A A69U	0.506
G17C C29U U32A C46U C60A C66G	≤ 0.5
G25C G51C	0.654
C34U G38A	0.689
C4U U26G C62G A70U	≤ 0.5
C11G A43C C46G	0.514
U8C C22A C29G G44A U64G	≤ 0.5
C34A A42C	0.818
G9A G48C U53G	≤ 0.5
A36G C61U C66U	0.543
G39A C55U C61A	≤ 0.5
C5U C11U A15G C34U G44C U47G	≤ 0.5
A43G C62A	0.72
U2G C27U C46G	0.564
A15G U16A U19C C30U G52C	≤ 0.5
C33U A43C G48A G63C	≤ 0.5

Variant	yeast fitness
G10C C30G C34G A57G C66U	0.523
C33A G44A U64G	≤ 0.5
C27U C31A A57U	≤ 0.5
C4A G6A U64A	≤ 0.5
C4A C31G C62U	0.71
A20U A43G A57C U59A A65C	≤ 0.5
U3A A14G C24G C29A G50C A57C	≤ 0.5
A20U A57C	0.644
A14U A20C C27U U35C G48A A70U	≤ 0.5
U35G A69U	0.769
C11G G25C G48C G51C C66A	≤ 0.5
C4U C31U A69C	0.669
U35A G50A A69U	0.621
G9A U54C G56A	0.661
G41C G63C	0.727
G25A C46U	0.938
A14C U32G U64C	0.532
C29U A42G U64C	0.592
G6C A14C C24U C27G C29A A70G	≤ 0.5
C22U A36G G51C	≤ 0.5
C22G A45C G52C A57U A69C	0.619
U7A G17C C24G C29A	≤ 0.5
C30G U32C G50C U59C	≤ 0.5
G9A A21C C34A A43G	≤ 0.5

Variant	yeast fitness
C30U G38A	1
U8G C27A C31A C33G	≤ 0.5
C11U G12A G44C C46U U59A	≤ 0.5
C27G C66U	0.621
A21G A43C A70U	0.712
C5U A15C G23C G56A	≤ 0.5
U7C A43G	0.841
C4A G63U	0.624
A14G A20U A36U G51C G52C	≤ 0.5
G9C G39C C55G C62G A65C	≤ 0.5
C5G A20G C22G C29G G63C	≤ 0.5
A14C A15G G17C A45C	≤ 0.5
C24A G38C G48A	≤ 0.5
U3A U13G C22U A40U C55G A70G	≤ 0.5
U47A A70C	0.842
C5U C11G U19G C24G C30U	0.547
A14U A42U A57U A70U	≤ 0.5
U35A A70G	0.588
U2G A37C	0.585
U19A U47A	0.837
A37C G51A G67A	0.584
A14G A15G G68C	0.537
U8C C29U A43G C66U	≤ 0.5
